From ChEMBL document CHEMBL1687834, “Identification and characterization of persistent intracellular human immunodeficiency virus type 1 integrase strand transfer inhibitor activity” (Antimicrob Agents Chemother, 2011)
The source made the active and inactive calls. The rule behind the calls is not given here.

Columns and labels:
[1] = tested on: Human immunodeficiency virus 1; test: Antiviral activity against HIV1 NL4-3.Luc in human MDM assessed as infectivity treated for 24 hrs by luciferase assay; assay type: functional, organism-based; conditions: Human immunodeficiency virus 1, 24 h
[2] = tested on: Human immunodeficiency virus 1; test: Antiviral activity against HIV1 NL4-3.Luc assessed as infectivity using human PBMC pretreated for 24 hrs followed by exposed to virus after compound washout measured after 2 to 3 days by luciferase assay; assay type: functional, organism-based
[3] = tested on: Human immunodeficiency virus 1; test: Antiviral activity against single-round HIV1 NLX.Lux-R harboring inactivating mutations in env, vpr and carries firefly luciferase gene in place of nef infected in human HeLa-T4 cells assessed as luciferase activity after 48 hrs […]; assay type: functional, organism-based; conditions: Human immunodeficiency virus 1, HeLaT4, 48 h
Method in brief: (§1)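 HeLa-T4 cells infected in duplicate for 2 h with 105 RT-cpm VSV-G-pseudotyped HIV-Luc (MOI ~0.01) with serial drug dilutions, washed and re-fed with the same drug. Luciferase normalized to total protein at 48 h, minus matched integrase-mutant N/N-Luc background. EC50/EC95 by GROWTH fit, ≥3 experiments; CC50 by WST-1 on HeLa-T4; SI = CC50/EC50.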

[4] = tested on: Human immunodeficiency virus 1; test: Ratio of EC50 for single-round HIV1 NLX.Lux-R harboring inactivating mutations in env, vpr and carries firefly luciferase gene in place of nef assessed as level of infection using human HeLaT4 cells pretreated for 24 hrs followed by exposed to virus immediately after 3 times compound washout to standard EC50 for HIV1 NLX.Lux-R; assay type: functional
Method in brief: (§2)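 HeLa-T4 cells pretreated 24 h with 100× EC95 drug, washed three times, then infected with VSV-G-pseudotyped HIV-Luc at 0, 2, 4, 8 or 12 h after washing. Virus removed by three washes at 2 h; lysis at 48 h. Luciferase normalized to protein, percent of no-drug control, Student's t test. Washout EC50 from immediate infection; ratio to standard EC50; ≥3 experiments in duplicate.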

[5] = Drug uptake in human HeLaT4 cells assessed as compound persist measured after 3 times washout at 100 time EC95 for HIV1 for 24 hrs; assay type: ADME, cell-based; conditions: helat4, 24 h; method in brief: as §2
[6] = Cytotoxicity against human HeLaT4 cells by WST-1 assay; assay type: cell-based
Method in brief: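 HeLa-T4 cells grown in DMEM with 10% FBS, 100 IU/ml penicillin and 100 μg/ml streptomycin; drug cytotoxicity measured by WST-1 read-out, with drugs tested up to 100 μM; 50% cytotoxic concentration (CC50) reported.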

[7] = tested on: Human immunodeficiency virus 1; test: Ratio of EC50 for HIV1 NL4-3.Luc assessed as infectivity using human PBMC pretreated for 24 hrs followed by exposed to virus after compound washout to standard EC50 for HIV1 NL4-3.Luc; assay type: functional
[8] = tested on: Human immunodeficiency virus 1; test: Antiviral activity against HIV1 NL4-3.Luc assessed as infectivity using human MDM pretreated for 24 hrs followed by exposed to virus after compound washout measured after 2 to 3 days by luciferase assay; assay type: functional, organism-based
[9] = tested on: Human immunodeficiency virus 1; test: Antiviral activity against single-round HIV1 NLX.Lux-R harboring inactivating mutations in env, vpr and carries firefly luciferase gene in place of nef assessed as level of infection using human HeLaT4 cells pretreated for 24 hrs followed by exposed to virus immediately after 3 times compound washout; assay type: functional, organism-based; conditions: Human immunodeficiency virus 1, HeLaT4; method in brief: as §2
[10] = Selectivity index, ratio of CC50 for human HeLa-T4 cells to EC50 for single-round HIV1 NLX.Lux-R harboring inactivating mutations in env, vpr and carries firefly luciferase gene in place of nef; assay type: toxicity, cell-based; conditions: read-out: Ratio CC50/EC50; method in brief: as §1
[11] = tested on: Human immunodeficiency virus 1; test: Antiviral activity against single-round HIV1 NLX.Lux-R harboring inactivating mutations in env, vpr and carries firefly luciferase gene in place of nef assessed as level of 2 mins magnetic nanopartials-medated infection in human HeLaT4 cells treated for 1 measured after of 3 times compound washout and rewashed 48 hrs post infection by time-of-addition pulse assay; assay type: functional
Method in brief: (§3)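 Pulse time-of-addition: dialysed virus preincubated with magnetite nanoparticles, added to HeLa-T4 cells, 2 min under ~1 T magnetic field, then washed. At set times after infection, cells pulsed 1 h with 100× EC95 drug, washed three times and cultured drug-free. Lysis at 48 h postinfection; luciferase given as percent of no-drug control.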

[12] = tested on: Human immunodeficiency virus 1; test: Antiviral activity against HIV1 NL4-3.Luc in human PBMC assessed as infectivity treated for 24 hrs by luciferase assay; assay type: functional, organism-based; conditions: Human immunodeficiency virus 1, 24 h
[13] = tested on: Human immunodeficiency virus 1; test: Ratio of EC50 for HIV1 NL4-3.Luc assessed as infectivity using human MDM pretreated for 24 hrs followed by exposed to virus after compound washout to standard EC50 for HIV1 NL4-3.Luc; assay type: functional
[14] = tested on: Human immunodeficiency virus 1; test: Antiviral activity against single-round HIV1 NLX.Lux-R harboring inactivating mutations in env, vpr and carries firefly luciferase gene in place of nef assessed as level of infection using human HeLaT4 cells pretreated at 100 time EC95 for 24 hrs followed by exposed to virus after 12 hrs of 3 times compound washout relative to untreated control cells; assay type: functional, organism-based; method in brief: as §2
[15] = tested on: Human immunodeficiency virus 1; test: Antiviral activity against single-round HIV1 NLX.Lux-R harboring inactivating mutations in env, vpr and carries firefly luciferase gene in place of nef infected in human HeLa-T4 cells assessed as time required to cause 50% loss in compound potency at 10 times EC95 by time-of-addition assay; assay type: functional
Method in brief: (§4)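 Time-of-addition: drug at 10× or 100× EC95 added to HIV-Luc-infected HeLa-T4 cultures at set times after infection. Lysis at 48 h; luciferase as percent of no-drug cells. The time giving 50% inhibition versus the no-drug control was read from the curves.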

[16] = tested on: Human immunodeficiency virus 1; test: Antiviral activity against single-round HIV1 NLX.Lux-R harboring inactivating mutations in env, vpr and carries firefly luciferase gene in place of nef infected in human HeLa-T4 cells assessed as time required to 50% inhibition of infection at 10 times EC95 by time-of-addition assay; assay type: functional; method in brief: as §4
[17] = tested on: Human immunodeficiency virus 1; test: Antiviral activity against single-round HIV1 NLX.Lux-R harboring inactivating mutations in env, vpr and carries firefly luciferase gene in place of nef assessed as suppression of 2 mins magnetic nanopartials-medated residual infection in human HeLaT4 cells treated at 100 time EC95 for 1 measured after 11 hrs of 3 times compound washout and rewashed 48 hrs post infection by time-of-addition pulse assay relative to untreated control; assay type: functional; method in brief: as §3
[18] = tested on: Human immunodeficiency virus 1; test: Antiviral activity against single-round HIV1 NLX.Lux-R harboring inactivating mutations in env, vpr and carries firefly luciferase gene in place of nef infected in human HeLa-T4 cells assessed as time required to 50% inhibition of infection at 100 times EC95 by time-of-addition assay; assay type: functional; method in brief: as §4
[19] = tested on: Human immunodeficiency virus 1; test: Antiviral activity against single-round HIV1 NLX.Lux-R harboring inactivating mutations in env, vpr and carries firefly luciferase gene in place of nef infected in human HeLa-T4 cells assessed as inhibition of 2 mins magnetic nanopartials-medated infectivity after 48 hrs luciferase assay; assay type: functional, organism-based; conditions: for EC50: Human immunodeficiency virus 1, HeLaT4
Method in brief: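 HeLa-T4 cells infected with virus dialysed against HS buffer (pH 7.3, 24 h, 4°C), plus 1.5% FBS, preincubated 5 min with 0.5 mg/ml magnetite nanoparticles. Added at 1:13 (vol/vol) final, 2 min under ~1 T, washed three or four times. Incubated at 37°C; luciferase read at 48 h.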

[20] = tested on: Human immunodeficiency virus 1; test: Antiviral activity against single-round HIV1 NLX.Lux-R harboring inactivating mutations in env, vpr and carries firefly luciferase gene in place of nef assessed as level of infection using human HeLaT4 cells pretreated at 100 time EC95 for 24 hrs followed by exposed to virus after 2 to 4 hrs of 3 times compound washout relative to untreated control cells; assay type: functional; method in brief: as §2
[21] = tested on: Human immunodeficiency virus 1; test: Antiviral activity against single-round HIV1 NLX.Lux-R harboring inactivating mutations in env, vpr and carries firefly luciferase gene in place of nef assessed as level of infection using human HeLaT4 cells pretreated at 100 time EC95 for 24 hrs followed by exposed to virus after 8 hrs of 3 times compound washout relative to untreated control cells; assay type: functional, organism-based; method in brief: as §2
[22] = tested on: Human immunodeficiency virus 1; test: Antiviral activity against single-round HIV1 NLX.Lux-R harboring inactivating mutations in env, vpr and carries firefly luciferase gene in place of nef assessed as level of infection using human HeLaT4 cells pretreated at 100 time EC95 for 24 hrs followed by exposed to virus immediately after 3 times compound washout relative to untreated control cells; assay type: functional; method in brief: as §2
[23] = tested on: Human immunodeficiency virus 1; test: Antiviral activity against single-round HIV1 NLX.Lux-R harboring inactivating mutations in env, vpr and carries firefly luciferase gene in place of nef assessed as level of 2 mins magnetic nanopartials-medated infection in human HeLaT4 cells treated at 100 time EC95 for 1 measured after 3 hrs of 3 times compound washout and rewashed 48 hrs post infection by time-of-addition pulse assay relative to untreated control at 4 hr time point; assay type: functional; method in brief: as §3
[24] = tested on: Human immunodeficiency virus 1; test: Antiviral activity against single-round HIV1 NLX.Lux-R harboring inactivating mutations in env, vpr and carries firefly luciferase gene in place of nef assessed as level of 2 mins magnetic nanopartials-medated residual infection in human HeLaT4 cells treated at 100 time EC95 for 1 measured after 3 hrs of 3 times compound washout and rewashed 48 hrs post infection by time-of-addition pulse assay; assay type: functional; method in brief: as §3

Row | Structure (SMILES) | EC50 [1] [nM] | EC95 [1] [nM] | EC50 [2] [nM] | EC50 [3] [nM] | EC95 [3] [nM] | Ratio EC50 [4] | Drug uptake [5] | CC50 [6] [nM] | Ratio EC50 [7] | EC50 [8] [nM] | EC50 [9] [nM] | selectivity ratio [10] | EC50 [12] [nM] | EC95 [12] [nM] | Ratio EC50 [13] | Activity [14] | Time [15] [h] | Time [16] [h] | fold change (FC) [17] | Activity [22] | further results
1 | CC(C)OC(=O)OCOP(=O)(CO[C@H](C)Cn1cnc2c(N)ncnc21)OCOC(=O)OC(C)C.O=C(O)/C=C/C(=O)O [TENOFOVIR DISOPROXIL FUMARATE] | 28 | 520 | 55 | 2.9 | 37 | 4 | Active | 34000 | 1.2 | 34 | 120 | 11700 | 46 | 720 | 1.2 | Active | – | – | – | – | EC99.6 [11]: 0.95 µM
2 | COc1cc2c(cc1Cc1cccc(Cl)c1F)c(=O)c(C(=O)O)cn2[C@H](CO)C(C)C [ELVITEGRAVIR] | 0.5 | 8.2 | 36 | 2.9 | 37 | 20.7 | – | 34000 | 120 | 25 | 60 | 11700 | 0.3 | 7.4 | 50 | Active | 11.1 | 10.1 | 2 | – | EC98.6 [11]: 75 nM; Time [18]: 11.3 h; Activity [19]: Dose-dependent effect; EC50 [19]: 3400 nM
3 | Cc1cn([C@H]2C[C@H](N=[N+]=[N-])[C@@H](CO)O2)c(=O)[nH]c1=O [ZIDOVUDINE] | – | – | – | 8.4 | 90 | 59.7 | Active | > 100000 | – | – | 4600 | > 11900 | – | – | – | – | 4.8 | – | – | 18% | Activity [20]: 40%; Activity [21]: inactive
4 | Cc1ccnc2c1NC(=O)c1cccnc1N2C1CC1 [NEVIRAPINE] | 27 | 640 | > 100000 | 73 | 680 | >1370 | Not Active | > 100000 | >2439 | > 100000 | > 100000 | > 1370 | 41 | 690 | >3703 | – | 7.2 | – | – | inactive | Activity [23]: 23%
5 | Cc1nnc(C(=O)NC(C)(C)c2nc(C(=O)NCc3ccc(F)cc3)c(O)c(=O)n2C)o1 [RALTEGRAVIR] | 4.3 | 80 | 3300 | 77 | 810 | 547.6 | – | > 100000 | 1375 | 4900 | 4600 | > 1300 | 2.4 | 48 | 1140 | – | 10.2 | 10.5 | 2 | 19% | Activity [20]: 50%; EC91 ([11]; Human immunodeficiency virus 1, HeLaT4): 0.073 µM; Activity [24]: 9%; Time [18]: 12.7 h
6 | O=C1Nc2ccc(Cl)cc2[C@@](C#CC2CC2)(C(F)(F)F)O1 [EFAVIRENZ] | – | – | – | 1.1 | 8 | – | – | 35000 | – | – | – | 31800 | – | – | – | – | – | – | – | – | Activity [19]: Dose-dependent effect; EC50 [19]: 1000 nM
